From paper PMC5110367 (Nature chemical biology, 2016) come the findings set out here.

Test [1] has as its target T1, PPARγ (Mus musculus, UniProt P37238).
T1 sequence (P37238 1-505): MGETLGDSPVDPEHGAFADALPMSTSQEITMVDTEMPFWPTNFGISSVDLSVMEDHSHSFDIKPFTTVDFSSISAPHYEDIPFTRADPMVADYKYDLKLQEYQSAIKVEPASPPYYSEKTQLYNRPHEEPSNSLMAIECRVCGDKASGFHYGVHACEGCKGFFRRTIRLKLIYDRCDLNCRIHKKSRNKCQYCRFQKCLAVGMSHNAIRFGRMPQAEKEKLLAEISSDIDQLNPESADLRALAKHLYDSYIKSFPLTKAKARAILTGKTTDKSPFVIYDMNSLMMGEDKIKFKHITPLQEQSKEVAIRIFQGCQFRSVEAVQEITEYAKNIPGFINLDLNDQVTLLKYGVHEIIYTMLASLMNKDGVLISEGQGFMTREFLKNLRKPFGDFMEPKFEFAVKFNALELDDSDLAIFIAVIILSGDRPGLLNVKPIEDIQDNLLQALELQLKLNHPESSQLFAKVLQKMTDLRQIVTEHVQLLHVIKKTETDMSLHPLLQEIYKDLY
Put plainly: GW9662 against rosiglitazone-stimulated PPRE-luciferase in Pparb-null astrocytes. The test is classed as cell-based. To be noted: GW9662 30 min before rosiglitazone.

In test [2] the target is T2, Y314D/Y464D-Ppara (Mus musculus, UniProt P23204, Y314D/Y464D).
T2 sequence (P23204 1-468 Y314D/Y464D): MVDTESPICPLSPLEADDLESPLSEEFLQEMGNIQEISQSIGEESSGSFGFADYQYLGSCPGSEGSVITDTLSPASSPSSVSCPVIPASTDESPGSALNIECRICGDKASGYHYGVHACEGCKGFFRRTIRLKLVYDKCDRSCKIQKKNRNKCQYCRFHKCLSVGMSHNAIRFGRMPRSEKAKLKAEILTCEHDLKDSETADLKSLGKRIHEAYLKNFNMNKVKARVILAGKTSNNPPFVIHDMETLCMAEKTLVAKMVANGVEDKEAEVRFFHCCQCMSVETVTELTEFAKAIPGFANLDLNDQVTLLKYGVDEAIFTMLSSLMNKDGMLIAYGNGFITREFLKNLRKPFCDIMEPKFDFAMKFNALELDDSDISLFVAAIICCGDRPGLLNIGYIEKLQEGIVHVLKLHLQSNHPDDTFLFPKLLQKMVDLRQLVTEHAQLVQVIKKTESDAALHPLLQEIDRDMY
The test is classed as cell-based.

Test [3] addresses T3, Y314D-Ppara (Mus musculus, UniProt P23204, Y314D).
T3 sequence (P23204 1-468 Y314D): T2 sequence (P23204 1-468 Y314D/Y464D) with D464Y
The test is classed as cell-based.

Test [4] concerns PPRE-driven luciferase activity. The experiment in a line: PPRE-luciferase assay in Ppara-null astrocytes transduced with empty vector. To be noted: 4 h. The test is classed as cell-based, mouse. The method, boiled down:
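Ppara-null astrocytes came from mixed glial cultures of 7-d-old pups. They were transduced 48 h with empty-vector lentivirions and transfected with tk-PPREx3-Luc reporter. After 24 h they were treated with different doses of test compound for 4 h, then luciferase activity was read. Values are mean ± SD of three independent experiments.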

Test [5] addresses T4, FL-Ppara (Mus musculus, UniProt P23204).
T4 sequence (P23204 1-468): T2 sequence (P23204 1-468 Y314D/Y464D) with D314Y, D464Y
The test is classed as cell-based.

Test [6] deals with Ppara-null hippocampal neurons. The experiment in a line: Dendritic spine density. The test is classed as cell-based, mouse. To be noted: Ppara-null neurons transduced with lenti-FL-Ppara or lenti-Y464D-Ppara. In short, it runs like this:
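Ppara-null hippocampal neurons were taken from E18 fetuses and treated with 10 μM AraC to remove glia. They were differentiated 9–10 days, then transduced 48 h with lentivirions carrying GFP (vector), FL-Ppara or Y464D-Ppara. Neurons then received vehicle (DMSO) or test compound for 24 h. They were stained with Dylight-554-phalloidin, and spine density was scored by fluorescence microscopy.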

Test [7] addresses T5, Y464D-Ppara (Mus musculus, UniProt P23204, Y464D).
T5 sequence (P23204 1-468 Y464D): T2 sequence (P23204 1-468 Y314D/Y464D) with D314Y
The test is classed as cell-based.

Changes are numbered by the printed parent chain. Read-outs that look alike come from different tables or passages of the source.

On to `O=C(Nc1ccccc1)c1cc([N+](=O)[O-])ccc1Cl` [GW9662], for which the “effect on rosiglitazone-mediated PPRE-luciferase activity” value in test [1] is “Inhibition of rosiglitazone-mediated increase in PPRE-luciferase activity”.
In the case of `Cc1cccc(Nc2cc(Cl)nc(SCC(=O)O)n2)c1C` [WY14643, reference compound], the PPRE-luciferase activity result in test [2], in test [3] and in test [7] was “no luciferase activity” throughout. Besides, the PPRE-driven luciferase activity result in test [4] is on record as “unable to induce PPRE-luciferase activity”. For the same compound, the PPRE-luciferase reporter activity entry in test [5] is “markedly induced PPRE-luciferase activity”. For the same compound, in test [6], the “density of dendritic spines” value is “stimulated the density of spines only when Ppara-null neurons were transduced with lenti-FL-Ppara, but not lenti-Y464D-Ppara”.
On to `CCOC(=O)C(C)(C)Oc1ccc(Cl)cc1` [clofibrate, reference compound], for which the PPRE-luciferase activity result in test [2] (Ppara-null astrocytes transduced with lenti-Y314D/Y464D-Ppara, 4 h) is “no luciferase activity”; in test [3] (Ppara-null astrocytes transduced with lenti-Y314D-Ppara, 4 h), “no luciferase activity”; in test [7] (Ppara-null astrocytes transduced with lenti-Y464D-Ppara, 4 h), “no luciferase activity”. The PPRE-driven luciferase activity entry in test [4] was “unable to induce PPRE-luciferase activity”. Further, the PPRE-luciferase reporter activity entry in test [5] (Ppara-null astrocytes transduced with lenti-FL-Ppara, 4 h) is reported as “markedly induced PPRE-luciferase activity”.
For the compound `CC(C)OC(=O)C(C)(C)Oc1ccc(C(=O)c2ccc(Cl)cc2)cc1` [fenofibrate], the PPRE-driven luciferase activity entry in test [4] is “unable to induce PPRE-luciferase activity”.
